ChEMBL document CHEMBL4732111, “A greener protocol for the synthesis of phosphorochalcogenoates: Antioxidant and free radical scavenging activities” (Eur J Med Chem, 2021)

How the values were obtained:
[1] = Antioxidant activity assessed as ferric ion reducing activity by measuring absorbance at 100 uM measured after 40 mins by FRAP assay (reference value: 0.11 +/- 0.02); assay type: functional
How it was run: (§1)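 Compounds at 10–500 µM mixed with FRAP reagent (FeCl3, triazine and sodium acetate buffer pH 3.2; 10:1:1). Incubated 40 min at 37 °C in the dark; absorbance reported. Vehicle and Trolox 10 µM as controls. Mean ± SEM, n = 3; one-way ANOVA with Tukey versus vehicle.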

[2] = Antioxidant activity assessed as ABTS radical scavenging activity at 50 uM relative to control; assay type: functional
How it was run: (§2)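 Compounds at 10–500 µM mixed with ABTS•+ solution; scavenging read as fall in absorbance at 734 nm, expressed as percent scavenging relative to vehicle. Trolox 10 µM as positive control. Mean ± SEM, n = 3; one-way ANOVA with Tukey.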

[3] = tested on: Brain; test: Antioxidant activity in Swiss mouse brain cerebral tissue assessed as inhibition of sodium azide-induced reactive species production by measuring fluorescence unit at 50 uM by DCHF-DA dye based spectrofluorimetric method (reference value: 139 +/- 26.8 U); assay type: functional
[4] = Toxicity in Swiss mouse assessed as change in plasma urea level at 10 mg/kg, ig measured after 30 mins (reference value: 90.31 +/- 0.74 mg/dl); assay type: organism-based; conditions: in vivo, po, 0.5 h
How it was run: (§3)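 Swiss mice dosed intragastrically at 10 mg/kg (control canola oil 10 mL/kg). After 30 min, blood taken by heart puncture into heparin under light isoflurane anesthesia. Plasma obtained at 200 g for 10 min, hemolyzed samples discarded. ALT, AST, urea and creatinine measured with commercial kits. 5–6 mice per group; Student's t-test.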

[5] = Antioxidant activity assessed as DPPH radical scavenging activity at 10 uM incubated for 30 mins under dark condition relative to control; assay type: functional
How it was run: (§4)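 Compounds at 10–500 µM mixed with ethanolic DPPH solution. Incubated 30 min at 30 °C in the dark, then absorbance read at 517 nm. Scavenging expressed as percent relative to vehicle; Trolox 10 µM as positive control. Mean ± SEM, n = 3; one-way ANOVA with Tukey.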

[6] = Antioxidant activity assessed as ABTS radical scavenging activity at 100 uM relative to control; assay type: functional; how it was run: as §2
[7] = Ex vivo antioxidant activity in Swiss mouse assessed as inhibition of canola oil-induced lipid peroxidation in brain by measuring TBARS level at 10 mg/kg, ig measured after 30 mins (reference value: 91.91 +/- 9.38 /g); assay type: functional; conditions: 0.5 h
[8] = tested on: Brain; test: Antioxidant activity in Swiss mouse brain cerebral tissue assessed as inhibition of SNP-induced lipid peroxidation by measuring TBARS level at 10 uM incubated for 1 hr relative to control; assay type: functional, tissue-based; set-up: scale not given: the % may be the effect or the level left
How it was run: (§5)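 Whole brain of male adult Swiss mice homogenized in cold 50 mM Tris-HCl pH 7.4 (1/5 w/v) and spun 2400 g, 10 min, 4 °C; supernatant S1 used. Peroxidation induced with sodium nitroprusside in the presence of compound. Then SDS 8.1%, TBA 0.8% and acetic acid/HCl pH 3.4 added, heated 95 °C for 2 h; MDA measured as marker. Trolox 10 µM as positive control. n = 3; one-way ANOVA with Tukey versus induced.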

[9] = Antioxidant activity assessed as DPPH radical scavenging activity at 500 uM incubated for 30 mins under dark condition relative to control; assay type: functional; how it was run: as §4
[10] = Antioxidant activity assessed as DPPH radical scavenging activity at 50 uM incubated for 30 mins under dark condition relative to control; assay type: functional; how it was run: as §4
[11] = Toxicity in Swiss mouse assessed as change in plasma ALT level at 10 mg/kg, ig measured after 30 mins (reference value: 110.90 +/- 12.4 IU/L); assay type: organism-based; conditions: in vivo, po, 0.5 h; how it was run: as §3
[12] = Ex vivo antioxidant activity in Swiss mouse assessed as inhibition of canola oil-induced lipid peroxidation in kidney by measuring TBARS level at 10 mg/kg, ig measured after 30 mins (reference value: 438.20 +/- 27.59 /g); assay type: functional; conditions: 0.5 h
[13] = tested on: Brain; test: Antioxidant activity in Swiss mouse brain cerebral tissue assessed as inhibition of sodium azide-induced reactive species production by measuring fluorescence unit at 500 uM by DCHF-DA dye based spectrofluorimetric method (reference value: 139 +/- 26.8 U); assay type: functional
[14] = tested on: Brain; test: Antioxidant activity in Swiss mouse brain cerebral tissue assessed as inhibition of sodium azide-induced reactive species production by measuring fluorescence unit at 100 uM by DCHF-DA dye based spectrofluorimetric method (reference value: 139 +/- 26.8 U); assay type: functional
[15] = Ex vivo antioxidant activity in Swiss mouse assessed as inhibition of canola oil-induced superoxide dismutase activity in brain by measuring SOD activity at 10 mg/kg, ig measured after 30 mins by spectrophotometric method (reference value: 25.44 +/- 4.12 U/min); assay type: functional; conditions: 0.5 h
How it was run: (§6)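 Swiss mice dosed orally at 10 mg/kg (vehicle canola oil); brain S1 prepared 30 min later. SOD measured as inhibition of epinephrine autoxidation in Na2CO3 50 mM pH 10.3 at 480 nm, one unit = 50% inhibition at 26 °C. GPx measured as NADPH decay coupled to glutathione reductase with H2O2 and GSH. Mean ± SEM, 6 mice per group; Student's t-test.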

[16] = Toxicity in Swiss mouse assessed as change in plasma AST level at 10 mg/kg, ig measured after 30 mins (reference value: 148 +/- 8.08 […]); assay type: organism-based; conditions: in vivo, po, 0.5 h; how it was run: as §3
[17] = Ex vivo antioxidant activity in Swiss mouse assessed as inhibition of canola oil-induced glutathione peroxidase activity in brain by measuring oxidation of NADPH at 10 mg/kg, ig measured after 30 mins by spectrophotometric method (reference value: 12.8 +/- 2.28 nmol/g); assay type: functional; conditions: 0.5 h; how it was run: as §6
[18] = Antioxidant activity assessed as ferric ion reducing activity by measuring absorbance at 50 uM measured after 40 mins by FRAP assay (reference value: 0.11 +/- 0.02); assay type: functional; how it was run: as §1
[19] = tested on: Brain; test: Antioxidant activity in Swiss mouse brain cerebral tissue assessed as inhibition of sodium azide-induced reactive species production by measuring fluorescence unit at 10 uM by DCHF-DA dye based spectrofluorimetric method (reference value: 139 +/- 26.8 U); assay type: functional
[20] = Antioxidant activity assessed as ferric ion reducing activity by measuring absorbance at 500 uM measured after 40 mins by FRAP assay (reference value: 0.11 +/- 0.02); assay type: functional; how it was run: as §1
[21] = Ex vivo antioxidant activity in Swiss mouse assessed as inhibition of canola oil-induced lipid peroxidation in liver by measuring TBARS level at 10 mg/kg, ig measured after 30 mins (reference value: 271.5 +/- 43.88 /g); assay type: functional; conditions: 0.5 h
[22] = Antioxidant activity assessed as ferric ion reducing activity by measuring absorbance at 10 uM measured after 40 mins by FRAP assay (reference value: 0.11 +/- 0.02); assay type: functional; how it was run: as §1
[23] = Antioxidant activity assessed as DPPH radical scavenging activity at 100 uM incubated for 30 mins under dark condition relative to control; assay type: functional; how it was run: as §4
[24] = Toxicity in Swiss mouse assessed as change in plasma creatinine level at 10 mg/kg, ig measured after 30 mins (reference value: 1.77 +/- 0.05 mg/dl); assay type: organism-based; conditions: in vivo, po, 0.5 h; how it was run: as §3
[25] = Antioxidant activity assessed as ABTS radical scavenging activity at 10 uM relative to control; assay type: functional; how it was run: as §2
[26] = tested on: Brain; test: Antioxidant activity in Swiss mouse brain cerebral tissue assessed as inhibition of SNP-induced lipid peroxidation by measuring TBARS level at 500 uM incubated for 1 hr relative to control; assay type: functional, tissue-based; set-up: scale not given: the % may be the effect or the level left; how it was run: as §5
[27] = Antioxidant activity assessed as ABTS radical scavenging activity at 500 uM relative to control; assay type: functional; how it was run: as §2
[28] = tested on: Brain; test: Antioxidant activity in Swiss mouse brain cerebral tissue assessed as inhibition of SNP-induced lipid peroxidation by measuring TBARS level at 50 uM incubated for 1 hr relative to control; assay type: functional, tissue-based; set-up: scale not given: the % may be the effect or the level left; how it was run: as §5
[29] = tested on: Brain; test: Antioxidant activity in Swiss mouse brain cerebral tissue assessed as inhibition of SNP-induced lipid peroxidation by measuring TBARS level at 100 uM incubated for 1 hr relative to control; assay type: functional, tissue-based; set-up: scale not given: the % may be the effect or the level left; how it was run: as §5
[30] = Stability of compound exposed to blue LED light using DCM as solvent assessed as parent compound remaining measured after 2 hrs by 31P-[1H] NMR spectroscopy; assay type: physicochemical; conditions: DCM solution exposed to blue LED light, read-out: Stabilty
[31] = Drug metabolism in TsOH assessed as tetraethyl diphosphate formation measured after 2 hrs by 31P-[1H] NMR spectroscopy
[32] = Stability of compound in TsOH measured after 24 hrs; assay type: physicochemical
[33] = Stability of compound exposed to blue LED light using DMSO as solvent measured after 24 hrs; assay type: physicochemical
[34] = Stability of compound exposed to blue LED light using EtOH as solvent measured after 24 hrs; assay type: physicochemical
[35] = Stability of compound exposed to blue LED light using DCM as solvent measured after 24 hrs; assay type: physicochemical
[36] = Stability of compound in Na2CO3 measured after 24 hrs; assay type: physicochemical

| SMILES | Activity [1] | Activity [2] [%] | Activity [4] [mg/dL] | Activity [5] [%] | Activity [7] [g⁻¹] | Activity [8] [%] | Activity [9] [%] | Activity [10] [%] | Activity [11] [IU/L] | Activity [12] [g⁻¹] | Activity [15] [U/min] | Activity [16] [IU/L] | Activity [17] [nmol/g] | Activity [18] | Activity [19] [U] | Activity [20] | Activity [21] [g⁻¹] | Activity [22] | Activity [23] [%] | Activity [25] [%] | other results |
| --- | --- | --- | --- | --- | --- | --- | --- | --- | --- | --- | --- | --- | --- | --- | --- | --- | --- | --- | --- | --- | --- |
| COP(=O)(OC)[Se]c1ccc(C)cc1 | 0.17 | 12.5 | 80.24 | 12.2 | 54.79 | 73 | 3.62 | 6.83 | 119 | 455.4 | 7.37 | 147.4 | 7.48 | 0.17 | 70.3 | 0.29 | 199.9 | 0.14 | 9.87 | 11.5 | Activity [3]: 84.9 U; Activity [6]: 29.9%; Activity [13]: 62.7 U; Activity [14]: 70.1 U; Activity [24]: 1.96 mg/dL |
| Cc1c(C)c2c(c(C)c1O)CCC(C)(C(=O)O)O2 (stereo not given) [TROLOX] |  |  |  | 93.5 |  | 29.8 |  |  |  |  |  |  |  |  | 99 |  |  | 0.39 |  | 94.3 |  |
| CCCCOP(=O)(OCCCC)[Se]c1ccccc1 | 0.15 | 8.76 | 105 | 6.14 | 87.71 | 79.3 | 7.38 | 18.4 | 140 | 371 | 23.85 | 159.3 | 5.5 | 0.15 | 98.3 | 0.3 | 249.4 | 0.11 | 12.2 | 1.92 | Activity [3]: 76.1 U; Activity [26]: 57%; Activity [6]: 3.84%; Activity [14]: 61.4 U; Activity [27]: 2.34%; Activity [28]: 83.8%; Activity [29]: 90.4%; Activity [24]: 1.75 mg/dL |
| CCOP(=O)(OCC)[Te]c1ccccc1 |  |  |  |  |  |  |  |  |  |  |  |  |  |  |  |  |  |  |  |  | remaining at 2 h [30]: 20%; Drug metabolism [31]: Metabolite detected |
| CCOP(=O)(OCC)[Se]c1ccccc1 |  |  |  |  |  |  |  |  |  |  |  |  |  |  |  |  |  |  |  |  | Stabilty [32]: Stable; Stabilty [33]: Stable; Stabilty [34]: Stable; Stabilty [35]: Stable; Stabilty [36]: Stable |
| COP(=O)(OC)[Se]c1ccccc1 | 0.12 | 10.3 | 80.3 | 5.53 | 87.34 | 84.7 | 21.9 | 7.83 | 117.4 | 676.6 | 25.94 | 151.2 | 7.18 | 0.12 | 71.5 | 0.16 | 326 | 0.11 | 4.68 | 5.02 | Activity [26]: 79.8%; Activity [28]: 80.6%; Activity [29]: 85.9%; Activity [24]: 1.78 mg/dL |
| O=P(OCc1ccccc1)(OCc1ccccc1)[Se]c1ccccc1 | 0.4 | 3.06 | 98.59 | 2.19 | 83 | 59.5 | 5.04 | 3.94 | 138.1 | 580.5 | 17.54 | 155.3 | 6.39 | 0.23 | 61.7 | 1.02 | 263.8 | 0.16 | 3.72 | 3.85 | Activity [6]: 1.86%; Activity [27]: 12.4%; Activity [24]: 1.52 mg/dL |
| COc1ccc([Se]P(=O)(OC)OC)cc1 | 0.19 | 8.6 | 74.39 | 3.72 | 64.64 | 87.6 | 19.1 | 6.95 | 119.5 | 422.5 | 13.47 | 151 | 4.98 | 0.16 | 94 | 0.26 | 280.8 | 0.16 | 11.9 | 6.76 | Activity [3]: 94.1 U; Activity [26]: 58%; Activity [6]: 6.91%; Activity [14]: 67.2 U; Activity [27]: 19.8%; Activity [28]: 78.6%; Activity [29]: 78.1%; Activity [24]: 2.36 mg/dL |
